Experimental data taken from ChEMBL document CHEMBL4715918, “Syntheses and evaluation of acridone-naphthalimide derivatives for regulating oncogene PDGFR-β expression” (Bioorg Med Chem, 2021).
pIC50, pKd: −log10 of the molar value.

Key:
[1] = Binding affinity to FAM-labeled 5'-biotin-d [GCGTCCACCCTCCCTGCCCCGCCGCCCCCCCITCTCCCAGC]-3' i-motif DNA (unknown origin) by microscale thermophoresis assay
How it was run: (§1)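 Microscale thermophoresis with DNA held constant at 1 µM. Compound serially diluted 3:4 from 10 µM over 12 points. Samples run in standard glass capillaries with LED and laser power both at 20%. KD derived by fitting.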

[2] = biological target: Quadruplex DNA; assay: Binding affinity to FAM-labeled 5'-biotin-d [GCTGGGAGAAGGGGGGGCGGCGGGGCAGGGAGGGTGGACGC]-3' G4-quadruplex DNA (unknown origin) by microscale thermophoresis assay; format: nucleic-acid assay; how it was run: as §1
[3] = Binding affinity to FAM-labeled 5'-biotin-d[TATAGCTATA-HEG-TATAGCTATA]- 3' duplex DNA (unknown origin) by microscale thermophoresis assay; how it was run: as §1
[4] = Binding affinity to 5'-biotin-d [GCGTCCACCCTCCCTGCCCCGCCGCCCCCCCITCTCCCAGC]-3' i-motif DNA (unknown origin) assessed as change in melting temperature at 10 uM by CD spectroscopy
How it was run: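 Oligomer 2 µM in BPES buffer pH 5.5, heated to 95 °C for 5 min, cooled slowly and held at 4 °C overnight. Ligand 10 µM. CD ellipticity followed at 288 nm from 25–95 °C (1 mm cuvette); Tm derived, ΔTm against DNA alone.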

[5] = Binding affinity to 5'-biotin-d [GCGTCCACCCTCCCTGCCCCGCCGCCCCCCCITCTCCCAGC]-3' i-motif DNA (unknown origin) assessed as decrease in positive peak by CD spectroscopy; settings: dose 2-10 equiv
How it was run: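 CD spectra: oligomers at 2 μM final, in BPES pH 5.5 (i-motif) or Tris-HCl pH 7.4 (G-quadruplex). Samples were annealed (95 °C 5 min, slow cool, 4 °C overnight), then titrated with increasing compound. Spectra were recorded at 25 °C over 230–330 nm in a 1 mm cuvette, buffer-subtracted, averaged and smoothed.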

[6] = system: MCF7; assay: Binding affinity to wild type PDGFRbeta promoter (unknown origin) in human MCF7 cells assessed as down regulation of PDGFRbeta mRNA expression at 1.25 to 20 uM after 12 hrs by RT-PCR analysis; format: cell-based; settings: dose 1.25-20 µM
[7] = system: HEK293; assay: Cytotoxicity against HEK293 cells assessed as reduction in cell viability after 48 hrs by MTT assay; format: cell-based; settings: Homo sapiens, HEK293, 48 h
How it was run: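 MTT assay: cells seeded at 5.0 × 10³/well, grown 12 h, then exposed to graded compound concentrations for 48 h at 37 °C/5% CO2. 2.5 mg/mL MTT was added for 4 h, formazan dissolved in DMSO, and absorbance read at 570 nm. Each dose in triplicate; IC50 from percent survival versus negative control.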

[8] = system: MCF7; assay: Cytotoxicity against human MCF7 cells assessed as reduction in cell viability after 48 hrs by xcCELLigence RTCA analysis; format: functional, cell-based; settings: MCF7, 48 h
How it was run: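 xCELLigence RTCA: MCF-7 cells were cultured on E-plates about 16 h, then treated with 0.625, 1.25, 2.5 μM compound or DMSO. Impedance was monitored for 90 h.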

[9] = system: MCF7; assay: Induction of cell cycle arrest in human MCF7 cells assessed as accumulation at G2/M phase at 0.625 to 10 uM after 48 hrs by propidium iodide staining based flow cytometric analysis (reference value: 15.8%); format: functional; settings: dose 0.625-10 µM
How it was run: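 MCF-7 cells, 2 × 10^5/well, were pre-grown 12 h, then treated with 10, 5, 2.5, 1.25, 0.625 μM compound or DMSO. Cells were fixed in 75% ethanol at −20 °C overnight. Staining was 50 μg/mL PI with RNase A, 30 min at room temperature in the dark. Flow cytometry collected 10,000 events; phase distribution was determined.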

[10] = system: MCF7; assay: Antitumour activity against human MCF7 cells xenografted in nude BALB/c mouse assessed as tumour growth inhibition at 2.5 mg/kg, ip administered for 34 days relative to control; format: functional; settings: 816 h, time 34 day, read-out: TGI
[11] = system: MCF7; assay: Antitumour activity against human MCF7 cells xenografted in nude BALB/c mouse assessed as tumour growth inhibition at 5 mg/kg, ip administered for 34 days relative to control; format: functional; settings: 816 h, time 34 day, read-out: TGI
[12] = system: MCF7; assay: Antitumour activity against human MCF7 cells xenografted in ip dosed nude BALB/c mouse assessed as tumour growth inhibition administered for 34 days; format: functional, organism-based; settings: dose 2.5-10 mg/kg, time 34.0 day
[13] = system: MCF7; assay: Antitumour activity against human MCF7 cells xenografted in nude BALB/c mouse assessed as tumour volume at 5 mg/kg, ip administered for 34 days (reference value: 1530 mm3); format: functional; settings: time 34 day
[14] = system: MCF7; assay: Antitumour activity against human MCF7 cells xenografted in nude BALB/c mouse assessed as tumour volume at 10 mg/kg, ip administered for 34 days (reference value: 1530 mm3); format: functional; settings: time 34 day
[15] = Toxicity in nude BALB/c mouse xenografted with human MCF7 cells assessed as reduction in body weight at 2.5 to 10 mg/kg, ip administered for 34 days; format: organism-based; settings: in vivo, 816 h, dose 2.5-10 mg/kg, time 34 day
How it was run: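 Nude BALB/c females bearing subcutaneous MCF-7 xenografts were dosed ip once daily for 34 days at 2.5, 5.0 or 10 mg/kg, with saline vehicle (100 µL) as control. Body weight was recorded every 2 days. After euthanasia by cervical dislocation, heart, liver, spleen and kidney were removed and weighed.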

[16] = Toxicity in nude BALB/c mouse xenografted with human MCF7 cells assessed as lung weight at 2.5 to 10 mg/kg, ip administered for 34 days; format: organism-based; settings: in vivo, 816 h, dose 2.5-10 mg/kg, time 34 day
[17] = system: MCF7; assay: Induction apoptosis in human MCF7 cells assessed as viable cells at 1.25 uM incubated for 24 hrs by Annexin-FTTC/PI staining based flow cytometric analysis (reference value: 99.7%); format: functional; settings: read-out: Activity
[18] = system: MCF7; assay: Induction apoptosis in human MCF7 cells assessed as viable cells at 2.5 uM incubated for 24 hrs by Annexin-FTTC/PI staining based flow cytometric analysis (reference value: 99.7%); format: functional; settings: read-out: Activity
[19] = system: MCF7; assay: Induction apoptosis in human MCF7 cells assessed as early apoptotic cells at 1.25 uM incubated for 24 hrs by Annexin-FTTC/PI staining based flow cytometric analysis (reference value: 0.28%); format: functional
[20] = system: MCF7; assay: Induction apoptosis in human MCF7 cells assessed as late apoptotic cells at 1.25 uM incubated for 24 hrs by Annexin-FTTC/PI staining based flow cytometric analysis (reference value: 0%); format: functional
[21] = system: MCF7; assay: Induction apoptosis in human MCF7 cells assessed as late apoptotic cells at 5 uM incubated for 24 hrs by Annexin-FTTC/PI staining based flow cytometric analysis (reference value: 0%); format: functional
[22] = system: MCF7; assay: Induction apoptosis in human MCF7 cells assessed as necrotic cells at 1.25 uM incubated for 24 hrs by Annexin-FTTC/PI staining based flow cytometric analysis (reference value: 0.11%); format: functional
[23] = system: MCF7; assay: Binding affinity to wild type PDGFRbeta promoter (unknown origin) in human MCF7 cells assessed as down regulation of PDGFRbeta expression at 1.25 to 20 uM after 12 hrs; settings: dose 1.25-20 µM

With `Cc1ccc2c(c1)c(=O)c1cc(C(=O)NCCCN(C)CCCN3C(=O)c4cccc5c(N6CCN(C)CC6)ccc(c45)C3=O)ccc1n2-c1ccc(C(=O)NCCCN(C)CCCN2C(=O)c3cccc4c(N5CCN(C)CC5)ccc(c34)C2=O)cc1` the pKd [1] was 5.34, the pKd [2] was 5.21 and the pKd [3] was 3.28. For the same compound, the ΔTm [4] was -16.7 °C, the Activity [5] was “Dose-dependent effect” and the Activity [6] was “Dose-dependent effect”. For the same compound, the pIC50 [7] was < 4.30, the pIC50 [8] was 5.56 and the Activity [9] was 31.5%. The inhibition in vivo at 2.5 mg/kg [10] was 34.9%, the inhibition in vivo at 5 mg/kg [11] was 47.6% and the Activity [12] was “Dose-dependent effect”. For the same compound, the Activity [13] was 780 mm3, the Activity [14] was 640.2 mm3 and the Activity [15] was “Non-Toxic”. For the same compound, the Activity [16] was “Non-Toxic”, the viability at 1.25 µM [17] was 91.4% and the viability at 2.5 µM [18] was 71.4%. It also gave an Activity [19] of 7.38%, an Activity [20] of 0.8% and an Activity [21] of 51.1%. The Activity [22] was 0.43% and the Activity [23] was “Dose-dependent effect”.
